Test results published in ChEMBL document CHEMBL3853294, “Design, synthesis and biological evaluation of novel HSP70 inhibitors: N, N'-disubstituted thiourea derivatives” (Eur J Med Chem, 2016).

Legend:
BT-474 [1] = assay: Potentiation of lapatinib-induced growth inhibition of human BT474 cells at 10 uM after 72 hrs by cell titer-glo based luminescence assay; type: functional; settings: BT-474, 72 h, read-out: GI
Outline: (§1)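 Cells were trypsinised and seeded at 5000 cells/well, then cultured 24 h at 37 °C. Compound was added at 10 µM, alone or with 1 µM lapatinib, and incubated 72 h at 37 °C. CellTiter-Glo reagent was added at a volume equal to the medium, followed by 3 min shaking and 10 min at room temperature. Luminescence (ATP) was read and normalised to the blank control group.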

[2] = molecular target: Chaperone protein DnaK (Escherichia coli) (UniProt P0A6Y8); assay: Inhibition of Escherichia coli DnaK ATPase activity at 200 uM incubated on shaker for 10 mins followed by 30 mins incubation by malachite green reagent based colorimetric assay
Homo sapiens [3] = species on record: Homo sapiens; assay: Inhibition of HSP70 in human BT/LapR1.0 cells assessed as potentiation of 1 uM of lapatinib-induced growth inhibition at 10 uM after 72 hrs by cell titer-glo based luminescence assay; outline: as §1
BT-474 [4] = assay: Potentiation of lapatinib-induced growth inhibition of human BT474 cells assessed as coefficient of drug interaction after 72 hrs by cell titer-glo based luminescence assay; type: functional
[5] = Growth inhibition of human BT474 cells at 10 uM after 72 hrs by cell titer-glo based luminescence assay; parameters: species or system BT-474; settings: read-out: GI; outline: as §1
Homo sapiens [6] = species on record: Homo sapiens; assay: Inhibition of HSP70 in human BT/LapR1.0 cells assessed as potentiation of 1 uM of lapatinib-induced growth inhibition after 72 hrs by measuring coefficient of drug interaction by cell titer-glo based luminescence assay
[7] = Growth inhibition of human BT/LapR1.0 cells at 10 uM after 72 hrs by cell titer-glo based luminescence assay; settings: read-out: GI; outline: as §1

Row | SMILES | inhibition of growth at 10 µM (BT-474 [1]) | inhibition [2] | growth inhibition (GI) (Homo sapiens [3]) | Activity (BT-474 [4]) | inhibition at 72 h, 10 µM [5] | Activity (Homo sapiens [6]) | inhibition at 72 h, 10 µM [7]
1 | O=C(/C=C/c1ccccc1)NC(NC(=S)Nc1ccccn1)C1CC1 (stereo not drawn) | 78.8% | < 20% | 25.2% | <1 | 2.4% | < 1 | 6%
2 | COc1cc(/C=C/C(=O)NC(NC(=S)Nc2cccnc2)C2CC2)cc(OC)c1OC (stereo not drawn) | 85.2% | < 20% | 55.7% | <1 | 8.6% | < 1 | 12.3%
3 | CC(C)(C)C(NC(=O)/C=C/c1ccccc1)NC(=S)Nc1ccccc1 (stereo not drawn) | 83.5% | < 20% | 33% | 0.85 | 9.6% | < 1 | 11.4%
4 | COc1cc(/C=C/C(=O)NC(NC(=S)Nc2ccccc2C)C2CC2)cc(OC)c1OC (stereo not drawn) | 87.4% | < 20% | 44.2% | <1 | 44% | 0.79 | 6.8%
5 | COc1cc(/C=C/C(=O)NC(CC(C)C)NC(=S)Nc2cccnc2)cc(OC)c1OC (stereo not drawn) | 79.1% | 38.5% | 54.2% | <1 | 9.2% | < 1 | 10.5%
6 | CC(C)CC(NC(=O)/C=C/c1ccccc1)NC(=S)Nc1ccccc1 (stereo not drawn) | 85% | < 20% | 36.9% | 0.86 | 17.7% | < 1 | 13.6%
7 | COc1cc(/C=C/C(=O)NC(CC(C)C)NC(=S)Nc2ccccn2)cc(OC)c1OC (stereo not drawn) | 87.8% | < 20% | 61% | <1 | 24.9% | < 1 | 38.7%
8 | CC(C)C(NC(=O)/C=C/c1ccccc1)NC(=S)Nc1ccccc1 (stereo not drawn) | 82% | < 20% | 30% | <1 | 9.4% | < 1 | 11.5%
9 | Cc1ccccc1NC(=S)NC(CC(C)C)NC(=O)/C=C/c1ccccc1 (stereo not drawn) | 81.6% | < 20% | 23.3% | 0.84 | 9.8% | < 1 | 12.8%
10 | COc1ccc(NC(=S)NC(NC(=O)/C=C/c2cc(OC)c(OC)c(OC)c2)C(C)C)cc1 (stereo not drawn) | 78.5% | < 20% | 23.4% | <1 | 11.5% | < 1 | 15.4%
11 | COc1cc(/C=C/C(=O)NC(CC(C)(C)C)NC(=S)Nc2cccnc2)cc(OC)c1OC (stereo not drawn) | 89.9% | 47.1% | 59.9% | 0.81 | 22.1% | < 1 | 19.3%
12 | CC(C)C(NC(=O)/C=C/c1ccccc1)NC(=S)NC1CCCCC1 (stereo not drawn) | 80.6% | < 20% | 75.8% | <1 | 10.3% | < 1 | 13.3%
13 | CNC(=S)NC(CC(C)C)NC(=O)/C=C/c1cc(OC)c(OC)c(OC)c1 (stereo not drawn) | 79.8% | < 20% | 30.9% | <1 | 10.5% | < 1 | 13%
14 | COc1cc(/C=C/C(=O)NC(NC(=S)NC2CCCCC2)C(C)C)cc(OC)c1OC (stereo not drawn) | 82.2% | < 20% | 45.7% | 0.82 | 15.3% | 0.8 | 22.6%
15 | COc1cc(/C=C/C(=O)NC(NC(=S)Nc2cccnc2)C(C)(C)C)cc(OC)c1OC (stereo not drawn) | 84.7% | < 20% | 56% | <1 | 10.3% | < 1 | 16%
16 | COc1cc(/C=C/C(=O)NC(NC(=S)NC2CCCCC2)C(C)(C)C)cc(OC)c1OC (stereo not drawn) | 87.3% | 35.8% | 57.8% | 0.56 | 13.5% | 0.86 | 39.8%

Row | SMILES | inhibition of growth at 10 µM (BT-474 [1]) | inhibition [2] | growth inhibition (GI) (Homo sapiens [3]) | Activity (BT-474 [4]) | inhibition at 72 h, 10 µM [5] | Activity (Homo sapiens [6]) | inhibition at 72 h, 10 µM [7]
17 | COc1cc(/C=C/C(=O)NC(NC(=S)Nc2ccccc2)C2CC2)cc(OC)c1OC (stereo not drawn) | 85.2% | 50.5% | 56% | <1 | 12.2% | < 1 | 13.7%
18 | Cc1ccccc1NC(=S)NC(CC(C)(C)C)NC(=O)/C=C/c1ccccc1 (stereo not drawn) | 84.2% | 41% | 41% | 0.74 | 18.2% | 0.79 | 18.9%
19 | CC(C)(C)CC(NC(=O)/C=C/c1ccccc1)NC(=S)Nc1ccccc1 (stereo not drawn) | 84.9% | < 20% | 53% | 0.79 | 11.3% | < 1 | 34.6%
20 | COc1cc(/C=C/C(=O)NC(NC(=S)Nc2ccccn2)C2CC2)cc(OC)c1OC (stereo not drawn) | 87.8% | < 20% | 59.6% | <1 | 20.1% | < 1 | 17.4%
21 | COc1cc(/C=C/C(=O)NC(CC(C)(C)C)NC(=S)Nc2ccccc2)cc(OC)c1OC (stereo not drawn) | 90.9% | 44.1% | 62.3% | 0.65 | 19% | < 1 | 40.9%
22 | Cc1ccccc1NC(=S)NC(NC(=O)/C=C/c1ccccc1)C1CC1 (stereo not drawn) | 78.6% | 65.4% | 20% | <1 | 6% | < 1 | 8.7%
23 | CC(C)CC(NC(=O)/C=C/c1ccccc1)NC(=S)NC1CCCCC1 (stereo not drawn) | 84% | 58.4% | 33.4% | 0.77 | 13.5% | < 1 | 19.8%
24 | COc1cc(/C=C/C(=O)NC(NC(=S)Nc2ccccc2C)C(C)(C)C)cc(OC)c1OC (stereo not drawn) | 81.4% | 50.5% | 30.1% | <1 | 8.2% | < 1 | 9.9%
25 | Cc1ccccc1NC(=S)NC(NC(=O)/C=C/c1ccccc1)C(C)(C)C (stereo not drawn) | 78.7% | < 20% | 20.5% | <1 | 7% | < 1 | 9.7%
26 | O=C(/C=C/c1ccccc1)NC(NC(=S)Nc1ccccc1)C1CC1 (stereo not drawn) | 81.4% | < 20% | 27.8% | <1 | 3.8% | < 1 | 8.7%
27 | CC(C)(C)C(NC(=O)/C=C/c1ccccc1)NC(=S)NC1CCCCC1 (stereo not drawn) | 85.2% | < 20% | 47.2% | 0.77 | 13% | < 1 | 34.3%
28 | COc1cc(/C=C/C(=O)NC(NC(=O)Nc2ccccc2)C(C)C)cc(OC)c1OC (stereo not drawn) | 79.1% |  | 32.8% | <1 | 4.8% | < 1 | 11.4%
29 | COc1cc(/C=C/C(=O)NC(CC(C)(C)C)NC(=S)Nc2ccccn2)cc(OC)c1OC (stereo not drawn) | 88.5% | < 20% | 65.9% | <1 | 25.8% | < 1 | 31.5%
30 | COc1cc(/C=C/C(=O)NC(CC(C)C)NC(=S)Nc2ccccc2)cc(OC)c1OC (stereo not drawn) | 76.6% | 50.4% | 42.2% | <1 | 7.3% | < 1 | 9.4%
31 | COc1cc(/C=C/C(=O)NC(CC(C)C)NC(=S)NC2CCCCC2)cc(OC)c1OC (stereo not drawn) | 83.4% | 46.2% | 48.1% | 0.73 | 16.5% | < 1 | 38.8%
32 | COc1cc(/C=C/C(=O)NC(NC(=S)Nc2ccccc2)C(C)(C)C)cc(OC)c1OC (stereo not drawn) | 83.2% | < 20% | 48.8% | <1 | 2.2% | < 1 | 2.9%
